Compound activity deposited in PubChem by several laboratories.
TRAIL sens C8 – caspase-8 TRAIL sensitization; 1% of 360,000 active; AID 624354; inhibition (viability loss, TRAIL sensitization), % at 10 µM; NB7+C8 cells + TRAIL, ATPlite viability luminescence;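 active = compounds causing at least 50% loss of cell viability in the single-dose screen, relative to plate controls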
PPC-1+TRAIL kill – compounds killing PPC-1 cancer cells with TRAIL present (potentiator screen, no TRAIL-free arm) | PPC-1 cells + TRAIL, ATPLite viability luminescence | cell killing (% activity), % at 4 µM or 5 µM | 0.41% of 220,000 active | AID 1443;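 active = cell killing above 50% in the first pass at 4 µM, then a duplicate retest at 5 µM averaging 50% or more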
NF-kB neuron act – NF-kB expression increase, human neuronal cells; 1.6% of 190,000 active; NF-kB reporter expression; stronger effect = higher value; fold change at 12.5 µM; AID 1239; in the data active = fold change above about 3.3
APP 5'UTR act – activates APP 5'UTR luciferase reporter. SH-SY5Y APP 5'UTR luciferase reporter, luminescence; zero percent = DMSO vehicle wells. activation, % at 2 µM. 1% of 190,000 active. AID 1276;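 active = activation above a set limit, based on mean plus 3 SD of controls, cut at about 140% in these data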
FLuc inh counter – Photinus pyralis luciferase inhibition counter-screen. P08659. ATPLite firefly luciferase biochemical luminescence, 10 min. inhibition, % at 10 µM. 1.5% of 200,000 active. AID 1006;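 active = inhibition above about 50% when tested at 10 µM, limit read from the data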
Target sequence (P08659 whole entry, looked up): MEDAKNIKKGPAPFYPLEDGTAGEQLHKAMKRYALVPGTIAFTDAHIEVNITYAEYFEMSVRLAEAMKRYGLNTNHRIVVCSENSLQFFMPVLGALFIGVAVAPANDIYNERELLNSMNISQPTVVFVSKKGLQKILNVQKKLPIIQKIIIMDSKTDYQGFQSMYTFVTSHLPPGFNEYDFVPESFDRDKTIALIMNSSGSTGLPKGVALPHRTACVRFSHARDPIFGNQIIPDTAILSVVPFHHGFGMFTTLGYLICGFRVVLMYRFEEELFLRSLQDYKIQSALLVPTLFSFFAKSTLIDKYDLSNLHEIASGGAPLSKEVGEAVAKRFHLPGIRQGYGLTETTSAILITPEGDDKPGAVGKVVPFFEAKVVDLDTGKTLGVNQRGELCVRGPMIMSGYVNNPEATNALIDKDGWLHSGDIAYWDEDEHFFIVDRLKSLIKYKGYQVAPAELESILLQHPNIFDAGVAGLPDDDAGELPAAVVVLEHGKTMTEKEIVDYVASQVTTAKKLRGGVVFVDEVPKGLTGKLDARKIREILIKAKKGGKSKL
FLuc act counter – affects firefly luciferase, flagging false hits in luciferase stimulation screens | 200,000 tested, under 10 active | P08659 | activation factor at 10 µM | AID 1027 | ATPlite luciferase biochemical, luminescence, 10 min; 0 = ATP-free wells, 1 = DMSO control;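 active = luciferase activation factor, scaled between plate controls, of at least 2 with compound at 10 µM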
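Assay system: Luciferase/luciferin detection reagent, cell-free biochemical luciferase assay / Read-out: luciferase activation / Benchmarks: No-ATP low control, compound-free enzyme-plus-ATP high control / Medium: PBS buffer for ATP / Detection: luminescence measurement of luciferase light output / Schedule: 10 min at ambient temperature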
A number is an active result; . = inactive; / = not tested or not shown. This is a sample that favours compounds with a hit; in the whole collection about 2.2% have one here.

SMILES	TRAIL sens C8	PPC-1+TRAIL kill	NF-kB neuron act	APP 5'UTR act	FLuc inh counter	FLuc act counter
CCSc1ccc(-c2cc(NC=O)c3ncc(-c4cccc(C(=O)NCCN(C)C)c4)n3c2)cc1	79	/	/	/	/	/
Cc1cccc(NC(=S)NNC(=O)c2csc(C(C)C)c2)c1	.	.	.	.	54	.
CCOC(=O)N1CCN(C(=O)CSCC(=O)Nc2nc(-c3ccc(-c4ccccc4)cc3)cs2)CC1	62	.	.	.	.	.
CCOCCC(=O)Nc1ccc2c(c1)c(=O)n(C)n2CC=C(C)C	.	/	/	/	/	/
Clc1ccccc1OCCNc1nc(NCC2CC2)nc2ccsc12	.	/	/	/	/	/
Cc1cnc(C(=O)Nc2ccc3c(c2)CCC3)cn1	.	.	7.4	163	.	.
c1cc(-c2ccc(N3CCOCC3)cc2)n2cnnc2c1	.	/	/	/	/	/
C/C(=N\NC(=O)c1cccs1)c1ccc2ccccc2c1	.	/	/	/	/	/
Cc1[nH]c2ccccc2c1N=Nc1cccc(C(=O)O)c1	.	.	4.13	.	.	.
CC(C)C[C@H](NC(=O)c1nc[nH]c1C(=O)N[C@@H](CC(C)C)C(=O)OC(C)(C)C)C(=O)OC(C)(C)C	55	.	/	/	/	/
COc1ccc(S(=O)(=O)N2CCC(C)CC2)cc1OC	.	/	/	/	/	/
O=C(NC1CCCCCC1)C(=S)NCCc1ccccc1	.	.	.	.	.	.
O=[N+]([O-])c1cccc(-c2ccc(C(=S)N3CCOCC3)o2)c1	.	.	4.8	162	.	.
O=C(O)/C=C/C(=O)Nc1ccc(OCc2ccccc2)cc1	.	.	/	/	/	/
COc1cc(NC(=O)c2ccccc2)cc(OC)c1	.	.	3.44	136.7	.	.
CCOc1ccc(Cl)cc1-c1cc(C(=O)NCc2cccc(C(F)(F)F)c2)[nH]n1	.	/	/	/	/	/
COc1ccc2cc(C(=O)N/N=C/c3sc4ccccc4c3O)ccc2c1	.	.	.	.	71.9	.
CCCOc1ccc(-c2nnc(-c3cccs3)o2)cc1	.	.	5.2	.	.	.
O=C(NNC(=S)Nc1ccc(Br)cc1)c1cccnc1	.	/	/	/	/	/
COc1ccc(C(=O)N/C(=C/c2cccs2)c2nc3ccccc3[nH]2)cc1OC	.	.	.	.	.	.
CSc1ccc(C2NC(=O)c3ccccc3N2)cc1 (centres undefined)	50.7	/	/	/	/	/
Cc1cccc2sc(N(CCCN(C)C)C(=O)c3ccc(S(=O)(=O)N4CCc5ccccc5C4)cc3)nc12	.	/	/	/	/	/
Cc1ccsc1C(=O)Nc1ccc2c(c1)OCCO2	71.4	.	6.24	.	78.6	.
Cc1cc(C)n(-c2nc(N(c3ccccc3)c3ccccc3)nc(-n3nc(C)cc3C)n2)n1	76	.	.	.	.	.
C=CCSc1nnc(-c2ccc(Cl)cc2Cl)o1	.	.	7.5	159	59	.
SMILES	TRAIL sens C8	PPC-1+TRAIL kill	NF-kB neuron act	APP 5'UTR act	FLuc inh counter	FLuc act counter
Cc1ccc(C=Nc2ccccc2C#N)s1	.	.	.	.	75.7	.
Cc1ccccc1-c1cnc(C(O)c2ccc(Cl)c(F)c2)[nH]1 (centres undefined)	.	/	/	/	/	/
O=C(CN(c1cccc([N+](=O)[O-])c1)S(=O)(=O)c1ccccc1)NCc1cccnc1	.	/	/	/	/	/
O=C(CC1Nc2ccccc2NC1=O)NCCc1ccccc1 (centres undefined)	.	.	.	.	.	.
C=CCNc1oc(/C=C/c2ccccc2)nc1C#N	.	.	7.2	174	.	.
Nc1c(Br)cc2oc(-c3ccccc3)nc2c1Br	.	.	3.4	.	.	.
CCOc1ccc(/C=N/NC(=O)c2ccccc2NC(=O)c2ccc(OC)cc2)cc1	76.0	.	.	.	94.1	.
CCN1/C(=C/c2ccc3cc(C)ccc3[n+]2CC)Sc2cc(C)c(C)cc21	.	.	.	.	.	.
Cc1ccc(Cl)cc1-c1cc(C(=O)NCc2cc(C(F)(F)F)cc(C(F)(F)F)c2)[nH]n1	.	/	/	/	/	/
CCCCC1CCC(C(=O)N(CCCC)c2c(N)n(CCCC)c(=O)[nH]c2=O)CC1 (centres undefined)	72	/	/	/	/	/
Cc1cc(OCc2nc(N)nc(N)c2-c2ccc(Cl)c(Cl)c2)ccc1[N+](=O)[O-]	83	/	/	/	/	/
COC(=O)c1c(N)[nH]c(C(=O)c2ccccc2)c1-c1ccccc1Br	.	/	/	/	/	/
CC(=O)Nc1cc(-c2cccc(C(=O)NCCN(C)C)c2)cn2c(-c3ccccc3)cnc12	.	/	/	/	/	/
Cc1cc2nc(-c3ccc(SCC(=O)N4CCc5ccccc54)nc3)[nH]c2cc1C	81	.	.	.	82	.
Cc1ccc(N2C(=O)c3ccccc3C2Nc2ccccc2F)nc1 (centres undefined)	.	.	.	.	.	.
CC1(C)Cc2nc3sc(C(=O)NCCCO)c(N)c3cc2CO1	.	.	/	/	/	/
COc1cc(C2C(C#N)=C(N)Oc3cc(N)ccc32)cc(OC)c1OC (centres undefined)	.	.	3.74	.	.	.
COC(=O)[C@]12CCCCC=C1N(Cc1ccco1)C(=O)[C@H](CC(=O)NCc1ccc(C)o1)C2	.	/	/	/	/	/
CC1Oc2cc3oc4c(O)c(O)ccc4c(=O)c3c(O)c2C1(C)C (centres undefined)	53	/	/	/	/	/
CC1(C(=O)Nc2ccc3c(c2)OCCO3)CN(S(C)(=O)=O)CC(=O)N1CCc1c[nH]c2ccccc12 (centres undefined)	.	/	/	/	/	/
Cn1c(C(=O)NCc2ccccn2)cc2c(=O)n3ccccc3nc21	.	.	.	.	50.7	.
COC(=O)Cc1ccc2sc(-c3ccccc3)nc2c1	62.5	.	9.21	172.8	83.0	.
CSc1ccccc1C(=O)Nc1ccc2c(c1)OCCO2	.	.	.	.	.	.
CCC(OC(=O)c1ccc(S(C)(=O)=O)c([N+](=O)[O-])c1)C(=O)NC1C2CC3CC(C2)CC1C3 (centres undefined)	74	/	/	/	/	/
Cc1c(C(=O)NC(=S)Nc2ccc(NC(=O)c3cccs3)cc2)oc2ccccc12	.	/	/	/	/	/
COc1ccc(S(=O)(=O)N=N/C=C2\C=CC=CN2O)cc1OC	.	/	/	/	/	/
COc1ccc(N2CCN(C(=O)C(=O)c3cc(OC)c4ccccc4c3)CC2)cc1	.	/	/	/	/	/
